Assay results of several laboratories.
Each line is one published result; the experiments were not run side by side.
Target: Adenosine receptor A3 (ADORA3, Homo sapiens, UniProt P0DMS8)
Residues used in one study (P0DMS8 1-318): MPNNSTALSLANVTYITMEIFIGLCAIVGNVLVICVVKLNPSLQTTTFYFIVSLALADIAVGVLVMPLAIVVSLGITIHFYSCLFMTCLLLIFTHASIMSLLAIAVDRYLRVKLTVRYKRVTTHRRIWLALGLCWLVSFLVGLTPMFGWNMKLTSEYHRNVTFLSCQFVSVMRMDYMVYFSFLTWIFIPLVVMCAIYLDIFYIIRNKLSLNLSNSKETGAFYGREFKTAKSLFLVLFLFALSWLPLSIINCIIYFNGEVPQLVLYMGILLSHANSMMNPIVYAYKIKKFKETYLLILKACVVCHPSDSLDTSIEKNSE

Structure (SMILES)	effect on	method	notes	Ki
CCCN1CCCn2c1nc1c2c(=O)n(C)c(=O)n1C	ligand displacement	radioligand	cell membranes	> 10000 nM
Nc1nc2c(cnn2CCc2ccccc2)c2nc(-c3ccco3)nn12	ligand displacement in cells	BRET	–	158 nM
CNC(=O)[C@@]12C[C@@H]1[C@@H](n1cnc3c(NCc4cn(C56CC7CC(CC(C7)C5)C6)nn4)nc(Cl)nc31)[C@H](O)[C@@H]2O	ligand displacement	radioligand	cell membranes	38.1 nM
NC1C(O)C(n2cnc3c(NCc4cccc(I)c4)ncnc32)C2CC12 (stereo not shown)	ligand displacement	radioligand	cell membranes	5460 nM
O=C(NCCC(c1ccccc1)c1ccccc1)[C@H]1S[C@@H](n2cnc3c(NCc4cccc(I)c4)ncnc32)[C@H](O)[C@@H]1O	ligand displacement	radioligand	–	116 nM
Nc1nc2ccc(Cl)cc2c2nc(-c3ccco3)nn12	ligand displacement in cells	BRET	–	7.59 nM
CC(C)=CCNc1ncnc2c1ncn2[C@@H]1O[C@H](CO)[C@@H](O)[C@H]1O	ligand displacement	radioligand	cell membranes	159 nM
CCCCn1c(=O)c2[nH]c(C34CC5CC(CC3C5)C4)nc2n(CCCO)c1=O	ligand displacement	radioligand	cell membranes	> 1000 nM
O[C@@H]1[C@H](O)[C@@H]2C[C@@H]2[C@H]1n1cnc2c(NCc3cn(C45CC6CC(CC(C6)C4)C5)nn3)nc(Cl)nc21	ligand displacement	radioligand	cell membranes	2190 nM
CCNC(=O)C1OC(n2cnc3c(N)nc(NN=CC4CCC=CO4)nc32)C(O)C1O (stereo not shown)	ligand displacement	radioligand	–	16 nM
CCCCCN1CCCn2c1nc1c2c(=O)n(C)c(=O)n1C	ligand displacement	radioligand	cell membranes	> 10000 nM
OC[C@@]12C[C@@H]1[C@@H](n1cnc3c(NC(C4CCCC4)C4CCCC4)nc(Cl)nc31)[C@H](O)[C@@H]2O	ligand displacement	radioligand	–	4380 nM
COCCOc1ccc(N2CCN(CCn3ncc4c3nc(N)n3nc(-c5ccco5)nc43)CC2)cc1	ligand displacement	radioligand	cell membranes	> 1000 nM
CNC(=O)[C@@]12C[C@@H]1[C@@H](n1cnc3c(NCc4cccc(Cl)c4)nc(C#Cc4cccc(C(=O)NCCOCCOCCOCCOCCOCCOCCC(=O)N5CCC(c6ccc(-c7cc(C(=O)O)cc8cc(-c9ccc(C(F)(F)F)cc9)ccc78)cc6)CC5)c4)nc31)[C@H](O)[C@@H]2O	ligand displacement in cells	radioligand	–	3.6 nM
CNC(=O)[C@@]12C[C@@H]1[C@@H](n1cnc3c(NCc4cn(-c5ccc(C(=O)NCCCF)cc5)nn4)nc(Cl)nc31)[C@H](O)[C@@H]2O	ligand displacement	radioligand	cell membranes	36.7 nM
CN1CCCn2c1nc1c2c(=O)n(C)c(=O)n1C	ligand displacement	radioligand	cell membranes	> 10000 nM
